Entries after “also recorded” stand apart in the source; their conditions may differ.

For experiment [1], the system named is IDH1 mutated cancer cells. The following applies: cited from earlier work.
For experiment [2], the system named is BT142 glioma cells with IDH1 R132H mutation. Put plainly: Proliferation of glioma stem-like cells. It is filed as cell-based. The following applies: 14 days.
For experiment [3], the system named is BXD-3752 glioma cells without an IDH1 mutation. Kind of experiment: Proliferation of glioma stem-like cells. It is filed as cell-based. The following applies: BXD-3752, no IDH1 mutation, 14 days.
The target in experiment [4] is T1, IDH1(R132H) (Homo sapiens, UniProt O75874, R132H). Kind of experiment: IDH1. It is filed as biochemical. Particulars: for Fold less active than compound 4: IDH1(R132H) Ki compared with compound 4. The procedure, abridged: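 E. coli-expressed, column-purified IDH1(R132H) (100 nM) in 50 mM HEPES pH 7.5 with 4 mM MgCl2, 100 µM NADPH and graded inhibitor. After 5 min preincubation, 1 mM α-KG was added to start the reaction. NADPH consumption was read at 340 nm every 30 s. IC50s came from dose-response fits. Ki was derived by Cheng-Prusoff (Km 0.965 mM), or by Morrison tight-binding fitting when IC50 <1 µM. Values are means of ≥3 independent runs.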

The subject of experiment [5] is HT1080 cells (IDH1 R132C). Kind of experiment: D2HG production inhibition in HT1080 cells. The experiment is classed as cell-based, human. The following applies: treated 2 days (48h). The procedure, abridged: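 HT1080 cells (10^5/well) grown in DMEM with 10% dialyzed FBS and exposed to increasing test-compound concentrations for 48h. Culture medium was collected, diluted with MeOH and centrifuged (20,000 rpm, 3 min). D2HG in the supernatant was quantified by HPLC-MS.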

Experiment [6] concerns the target T1, IDH1(R132H). Put plainly: Steady-state enzyme kinetic study. The experiment is classed as biochemical.
The test system of experiment [7] is HT1080 cells (IDH1 R132C). Put plainly: Histone lysine methylation levels, Western blot. The experiment is classed as cell-based, human. The following applies: treated 4 days. In a few lines:
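After 4 days of test-compound exposure, histones were extracted from treated and control HT1080 cells. Extracts were analysed by Western blot using antibodies to total human histone H3 and to specific methylated lysine marks.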
Background: A western blot detects proteins with antibodies after separation by electrophoresis.

The target in experiment [8] is T1, IDH1(R132H). Kind of experiment: Isothermal titration calorimetry. It is filed as binding. In general terms: In ITC the heat of successive injections is recorded.
[9] abbreviates: IDH1(R132H) 100 μM without NADPH, 298K.
Setting [10] is: IDH1(R132H) 100 μM without NADPH, 298K, pH 7.4.

T1 sequence (O75874 whole entry R132H): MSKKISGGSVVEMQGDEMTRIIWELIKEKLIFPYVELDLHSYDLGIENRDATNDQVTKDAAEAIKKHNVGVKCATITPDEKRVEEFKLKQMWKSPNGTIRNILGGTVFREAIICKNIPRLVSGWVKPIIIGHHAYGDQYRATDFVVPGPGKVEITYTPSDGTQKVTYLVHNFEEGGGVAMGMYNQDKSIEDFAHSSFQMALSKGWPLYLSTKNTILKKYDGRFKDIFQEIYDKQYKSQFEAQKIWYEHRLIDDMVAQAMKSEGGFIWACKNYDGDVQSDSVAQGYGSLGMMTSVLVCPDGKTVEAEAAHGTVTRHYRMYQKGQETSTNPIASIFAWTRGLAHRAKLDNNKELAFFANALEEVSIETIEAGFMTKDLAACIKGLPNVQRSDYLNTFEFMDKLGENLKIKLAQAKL

As for `Cc1ccccc1C(C(=O)NC1CCCCC1)N(C(=O)Cn1ccnc1C)c1cccc(F)c1` (stereo not shown) [Compound 1, reference compound], in experiment [1], the “Effect on proliferation of IDH1 mutated cancer cells” value was “can also inhibit proliferation”. Further, the “Effect on proliferation / neurosphere formation of glioma stem-like cells” value in experiment [2] is recorded as “inhibited neurosphere formation; also recorded: can inhibit growth”; in experiment [3], “did not affect neurosphere formation”.

As for `O=C1C(=Cc2ccc(O)c(O)c2)NC(=S)N1Cc1ccccc1` [Compound 4, 3-benzyl-5-(3,4-dihydroxybenzylidene)-2-thiohydantoin], on IDH1(R132H) [4], the affinity, expressed as Ki, was 4.7 µM.

Turning to `COc1ccc(/C=C2/NC(=S)N(c3ccccc3)C2=O)cc1OC` [Compound 6], the “Inhibitory activity against IDH1(R132H) in words” value (“Inhibitory activity” below) on IDH1(R132H) [4] is “inactive”.

On to `COc1ccc(CN2C(=O)/C(=C\c3ccc(OC)c(OC)c3)NC2=S)cc1` [Compound 7], for which, at IDH1(R132H) [4], the “Inhibitory activity” value is “inactive”.

Consider `O=C1/C(=C\c2ccc(O)c(O)c2)NC(=S)N1c1ccccc1` [Compound 8], for which the “Fold less active than compound 4” value at IDH1(R132H) [4] is on record as ~ 3 fold.

With `O=C1/C(=C\c2ccc(O)c(O)c2)NC(=S)N1Cc1ccc(O)cc1` [Compound 9], the “Fold less active than compound 4” value on IDH1(R132H) [4] is given as ~ 3 fold.

`O=C1/C(=C\c2cccnc2)NC(=S)N1Cc1ccccc1` [Compound 10]: the “Inhibitory activity” value at IDH1(R132H) [4] is “inactive”.

As to `COc1ccc(/C=C2/NC(=S)N(Cc3ccccc3)C2=O)cn1` [Compound 11], the “Inhibitory activity” value on IDH1(R132H) [4] was “inactive”.

Regarding `CN1C(=O)/C(=C\c2ccc(=O)[nH]c2)NC1=S` [Compound 16], the “Effect on proliferation / neurosphere formation of glioma stem-like cells” value is listed as “inhibited neurosphere formation; also recorded: significantly inhibit proliferation” in experiment [2] and “did not affect neurosphere formation; also recorded: did not have activity” in experiment [3]. In experiment [5], the “Effect on production of D2HG” value is “significantly reduced the production of D2HG; also recorded: significantly reduced amount of D2HG”.

For the molecule `O=C1NC(=S)N/C1=C/c1ccc(=O)[nH]c1` [Compound 18], the “Effect on proliferation / neurosphere formation of glioma stem-like cells” value in experiment [2] is “inhibited neurosphere formation; also recorded: significantly inhibit proliferation”. For the same molecule, the “Effect on proliferation / neurosphere formation of glioma stem-like cells” value in experiment [3] was “did not affect neurosphere formation; also recorded: did not have activity”. In addition, the “Effect on production of D2HG” value in experiment [5] is listed as “significantly reduced the production of D2HG; also recorded: significantly reduced amount of D2HG”. The “Mode of action against the cofactor NADPH” value on IDH1(R132H) [6] (variable NADPH, Michaelis-Menten plot) is given as “noncompetitive”. Moreover, the “Mode of action against the substrate α-KG” value on IDH1(R132H) [6] (variable α-KG, Lineweaver-Burk plot) was “competitive”. Further, the “Effect on histone lysine methylation levels (H3K4me3, H3K4me2, H3K27me2, H4K20me2)” value in experiment [7] is recorded as “significantly reduced methylation levels; also recorded: significantly reduce the methylation levels”. Further, on IDH1(R132H) [8] (setting [9]), the “calculated ΔS of binding” value is recorded as 95.0 J K^−1 mol^−1 and the ΔG of binding was -29.8 kJ/mol. At IDH1(R132H) [8] (setting [10]), the “Ka (affinity constant)” value worked out at 168000 M⁻¹ and the ΔH of binding was -1.5 kJ/mol. For the same molecule, the ΔH of binding on IDH1(R132H) [8] (IDH1(R132H) 133 μM in the presence of NADPH (300 μM)) was -2.5 kJ/mol.

For `COc1ccc(/C=C2/NC(=S)N(CC(=O)O)C2=O)cn1` [Compound 19], the “Inhibitory activity” value on IDH1(R132H) [4] is given as “none of these compounds are active”.

As for `O=C(O)CN1C(=O)/C(=C\c2ccc(=O)[nH]c2)NC1=S` [Compound 20], the “Inhibitory activity” value on IDH1(R132H) [4] was “none of these compounds are active”. Moreover, the “Effect on production of D2HG” value in experiment [5] is “did not significantly reduce D2HG”. The “Effect on histone lysine methylation levels (H3K4me3, H3K4me2, H3K27me2, H4K20me2)” value in experiment [7] is “did not significantly affect histone methylation levels; also recorded: did not significantly reduce”.

With `O=C1NC(=S)N/C1=C/c1ccnc(Br)c1` [Compound 32], the “Inhibitory activity” value on IDH1(R132H) [4] is listed as “Loss of activity”.

Consider `COc1ccc(/C=C2/NC(=O)NC2=O)cn1` [Compound 37], for which the “Inhibitory activity” value on IDH1(R132H) [4] is “Complete loss of activity”.

As to `O=C1NC(=O)/C(=C\c2ccc(=O)[nH]c2)N1` [Compound 38], the “Inhibitory activity” value on IDH1(R132H) [4] was “Complete loss of activity”.

Regarding `NC1=N/C(=C/c2ccc(=O)[nH]c2)C(=O)N1` [Compound 39], on IDH1(R132H) [4], the “Inhibitory activity” value is “inactive”.

Regarding `CSC1=N/C(=C/c2ccc(=O)[nH]c2)C(=O)N1` [Compound 40], the “Inhibitory activity” value on IDH1(R132H) [4] is “completely lose the inhibitory activity”.

In the case of `CN1C(=O)/C(=C\c2ccc(=O)[nH]c2)N(C)C1=S` [Compound 41], the “Fold activity reduction compared to compound 16” value at IDH1(R132H) [4] (IDH1(R132H) Ki compared with compound 16) is recorded as 22 fold.

The record behind these values is article PMC4567406 (Journal of medicinal chemistry, 2015).
